According to article PMC7161550 (British Journal of Pharmacology, 2020):
Several values for one entry are separate records, joined by “and”; a condition that tells them apart may be missing. Equal values may be shown once. Read-outs that look alike come from different tables or passages of the source.

Experiments:
[1] = target: T1, rat brain fatty acid amide hydrolase (FAAH) (Rattus norvegicus, UniProt P97612); assay type: biochemical
T1 sequence (P97612 1-579): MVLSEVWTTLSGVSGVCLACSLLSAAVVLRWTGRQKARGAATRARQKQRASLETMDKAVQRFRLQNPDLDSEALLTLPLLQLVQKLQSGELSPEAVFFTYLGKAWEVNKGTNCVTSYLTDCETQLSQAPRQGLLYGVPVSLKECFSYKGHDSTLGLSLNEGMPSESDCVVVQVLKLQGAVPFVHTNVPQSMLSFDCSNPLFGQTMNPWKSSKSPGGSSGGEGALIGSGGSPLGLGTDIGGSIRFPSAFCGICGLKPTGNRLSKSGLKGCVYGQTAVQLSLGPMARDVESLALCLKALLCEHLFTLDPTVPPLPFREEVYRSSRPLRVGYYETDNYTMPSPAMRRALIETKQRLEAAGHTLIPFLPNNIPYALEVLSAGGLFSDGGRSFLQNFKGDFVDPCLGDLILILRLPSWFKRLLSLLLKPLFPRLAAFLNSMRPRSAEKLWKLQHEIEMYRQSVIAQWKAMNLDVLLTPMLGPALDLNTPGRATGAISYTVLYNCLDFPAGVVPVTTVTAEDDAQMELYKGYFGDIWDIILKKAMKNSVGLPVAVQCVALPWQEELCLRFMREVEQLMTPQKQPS
Outline: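 Rat brain membranes from Wistar rats, 10 μg protein, in 1 mM EDTA, 10 mM Tris, pH 7.6. Test compound at 1 nM–10 μM, pre-incubated with enzyme 5–60 min, or reaction started with enzyme when not pre-incubated. Substrate 2 μM AEA + 5 nM 3H‑AEA + 0.1% fatty acid-free BSA, 30 min at room temperature with agitation. Charcoal stop; supernatant 3H‑ethanolamine counted. Blank and vehicle controls; IC50 from normalized variable-slope sigmoidal fit.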

[2] = target: T2, mouse liver fatty acid amide hydrolase (FAAH) (Mus musculus, UniProt O08914); assay: Ex vivo FAAH activity in mouse liver after oral administration; settings: for ED50 [95% CI] Liver: 8 hr after oral administration
T2 sequence (O08914 1-579): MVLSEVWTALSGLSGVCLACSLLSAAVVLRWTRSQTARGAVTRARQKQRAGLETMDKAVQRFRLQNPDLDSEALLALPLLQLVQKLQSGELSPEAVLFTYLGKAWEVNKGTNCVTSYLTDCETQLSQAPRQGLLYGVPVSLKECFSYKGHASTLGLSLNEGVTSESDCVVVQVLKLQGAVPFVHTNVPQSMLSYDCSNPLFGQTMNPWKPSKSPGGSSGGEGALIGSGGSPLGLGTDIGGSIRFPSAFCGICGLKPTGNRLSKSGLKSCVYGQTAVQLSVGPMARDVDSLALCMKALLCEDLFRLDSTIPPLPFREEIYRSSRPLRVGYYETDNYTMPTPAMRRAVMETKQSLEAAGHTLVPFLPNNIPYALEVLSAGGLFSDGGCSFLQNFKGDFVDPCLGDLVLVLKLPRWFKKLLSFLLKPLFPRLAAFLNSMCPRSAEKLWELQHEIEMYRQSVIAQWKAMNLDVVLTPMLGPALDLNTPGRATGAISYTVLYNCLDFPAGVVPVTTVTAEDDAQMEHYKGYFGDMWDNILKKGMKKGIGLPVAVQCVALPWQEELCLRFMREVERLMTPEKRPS
Outline: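 Liver and half-brain were collected into FAAH membrane buffer (3 mM MgCl2, 1 mM EDTA, 50 mM Tris HCl, pH 7.4) and stored at −20°C. Homogenates (15 μg protein brain, 5 μg liver) were pre-incubated 15 min at 37°C. AEA + 3H‑AEA + BSA was added for 10 min (brain) or 7 min (liver), then charcoal. Scintillation counting gave % remaining activity versus controls after blank subtraction.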

COS‐hFAAH cells = assay: Quantification of compounds in COS‐hFAAH supernatant, cell lysates and medium; assay type: in vitro ADME; settings: 1, 3 and 24 hr
[3] = target: T3, fatty acid amide hydrolase (Rattus norvegicus, UniProt P97612); assay: Gel‐based competitive ABPP in vitro, TAMRA‐FP probe, rat brain fractions; assay type: biochemical; settings: 1 hr
T3 sequence (P97612 1-579): T1 sequence (P97612 1-579)
Outline: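 Rat brain membrane and soluble protein extracts (200 μg) were incubated 1 hr at room temperature with test compound at 1 nM–100 μM, DMSO vehicle or PMSF 3 mM. Active serine hydrolases were then labelled with TAMRA‑FP probe (2 μM final) for 1 hr at room temperature. Bands were visualized by in-gel fluorescence.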

[4] = target: T4, human recombinant fatty acid amide hydrolase (FAAH) (Homo sapiens, UniProt O00519); assay: FAAH activity in intact COS‐hFAAH cells; assay type: cell-based
T4 sequence (O00519 1-579): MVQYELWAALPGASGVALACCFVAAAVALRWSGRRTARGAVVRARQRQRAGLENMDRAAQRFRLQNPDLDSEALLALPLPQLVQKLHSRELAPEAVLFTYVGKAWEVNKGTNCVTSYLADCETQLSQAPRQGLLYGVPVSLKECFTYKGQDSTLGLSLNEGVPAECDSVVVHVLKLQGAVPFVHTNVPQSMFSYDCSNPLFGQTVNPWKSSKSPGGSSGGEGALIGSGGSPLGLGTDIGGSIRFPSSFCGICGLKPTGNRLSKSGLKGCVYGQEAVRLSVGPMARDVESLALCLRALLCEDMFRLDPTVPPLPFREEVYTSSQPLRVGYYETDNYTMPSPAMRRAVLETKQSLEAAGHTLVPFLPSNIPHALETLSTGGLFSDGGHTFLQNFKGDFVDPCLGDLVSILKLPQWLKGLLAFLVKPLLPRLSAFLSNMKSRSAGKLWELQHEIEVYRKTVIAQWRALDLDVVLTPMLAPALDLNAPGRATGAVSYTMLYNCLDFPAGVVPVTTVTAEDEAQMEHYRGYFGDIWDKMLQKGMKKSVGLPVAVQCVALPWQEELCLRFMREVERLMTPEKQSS

[5] = tested on: brain fatty acid amides (AEA, PEA, OEA); assay: Fatty acid amides; assay type: in vivo; settings: mouse brain, 8 hr
Outline: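 Frozen brains were thawed at 4°C and weighed. Each sample was extracted with chloroform:MeOH (2:1) plus 0.1 M phosphate buffer, pH 5.6. Deuterated internal standards were spiked in: AEA‑d8, PEA‑d4 and OEA‑d2 for the fatty acid amides, and 2‑AG‑d8 for 2‑AG.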

SMILES | detection in cell lysates (COS‐hFAAH cells) | stability in cellular media over time (COS‐hFAAH cells) | concentration that completely inhibited the band corresponding to the MW of FAAH [3] [µM] | AEA ([5]; 0.01 mg·kg^−1 p.o.) | OEA ([5]; 0.01 mg·kg^−1 p.o.) | PEA ([5]; 0.01 mg·kg^−1 p.o.) | AEA ([5]; 0.03 mg·kg^−1 p.o.) | OEA ([5]; 0.03 mg·kg^−1 p.o.) | PEA ([5]; 0.03 mg·kg^−1 p.o.) | AEA ([5]; 0.1 mg·kg^−1 p.o.) | OEA ([5]; 0.1 mg·kg^−1 p.o.) | PEA ([5]; 0.1 mg·kg^−1 p.o.) | AEA ([5]; 0.3 mg·kg^−1 p.o.) | OEA ([5]; 0.3 mg·kg^−1 p.o.) | PEA ([5]; 0.3 mg·kg^−1 p.o.) | also measured
CN(C(=O)n1cnc(-c2ccc[n+]([O-])c2)c1)C1CCCCC1 [BIA 10‐2474, 3‐(1‐(cyclohexyl (methyl)carbamoyl)‐1H‐imidazol‐4‐yl)pyridine 1‐oxide] | undetectable | stable | 100 | 89.5 ± 9.3 % of control | 109.1 ± 8.6 % of control | 107.2 ± 8.8 % of control | 87.0 ± 10.3 % of control | 143.1 ± 30.6 % of control | 178.6 ± 62.7 % of control | 136.8 ± 16.4 % of control | 676.5 ± 89.8 % of control | 1027.6 ± 148.0 % of control | 172.1 ± 29.5 % of control | 804.0 ± 107.6 % of control | 1,223.3 ± 159.6 % of control | IC50 ([1]; IC50 [95% CI], pre‐incubation 0 min): 1130 nM; IC50 ([1]; IC50 [95% CI], pre‐incubation 5 min): 1180 nM; IC50 ([1]; IC50 [95% CI], pre‐incubation 15 min): 626 nM; IC50 ([1]; IC50 [95% CI], pre‐incubation 30 min): 424 nM; IC50 ([1]; IC50 [95% CI], pre‐incubation 45 min): 360 nM; IC50 ([1]; IC50 [95% CI], pre‐incubation 60 min): 398 nM; IC50 ([1]; IC50 values over all pre‐incubation times, rat brain membranes): 360 to 1130 nM; IC50 fold higher than those for JNJ‐42165279 ([1]; rat brain membranes): 2–4 fold; ED50 [95% CI] Liver ([2]; 480 min): 6.2 μg·kg^−1 and 6.2 [4.8, 7.9] μg·kg^−1; inhibition at 0.1 mg/kg ([2]; po, read-out: inhibition of liver FAAH): > 96.5%; fold less potent than PF‐04457845 in inhibiting human FAAH in situ [4]: 10 fold; IC50 ([4]; IC50 [95% CI], incubation 1 hr): 74.4 nM; IC50 ([4]; IC50 [95% CI], incubation 3 hr): 42.5 nM; IC50 ([4]; IC50 [95% CI], incubation 24 hr): 18 nM; IC50 ([4]; IC50 values over all incubation times, intact cells expressing human FAAH): 18 to 74 nM
O=C(Nc1cccnn1)N1CCC(=Cc2cccc(Oc3ccc(C(F)(F)F)cn3)c2)CC1 [PF‐04457845] | detected | not stable | 0.1 | 220.2 ± 46.9 % of control | 837.5 ± 115.5 % of control | 984.3 ± 107.1 % of control | 257.6 ± 16.9 % of control | 886.1 ± 42.6 % of control | 1073.1 ± 85.1 % of control | 268.7 ± 10.8 % of control | 933.4 ± 17.5 % of control | 1080.9 ± 62.0 % of control | 309.4 ± 16.6 % of control | 961.4 ± 48.2 % of control | 1,141.9 ± 56.3 % of control | IC50 ([1]; read-out: IC50 [95% CI], pre‐incubation 0 min): 3.9 nM; IC50 ([1]; read-out: IC50 [95% CI], pre‐incubation 5 min): 2.8 nM; IC50 ([1]; read-out: IC50 [95% CI], pre‐incubation 15 min): 1.5 nM; IC50 ([1]; read-out: IC50 [95% CI], pre‐incubation 30 min): 2.7 nM; IC50 ([1]; read-out: IC50 [95% CI], pre‐incubation 45 min): 2.7 nM; IC50 ([1]; read-out: IC50 [95% CI], pre‐incubation 60 min): 2 nM; liver FAAH activity, % of control levels ([2]; 0.1 mg·kg^−1 p.o., 48 hr): 72.3%; inhibition of hepatic FAAH, mean values ([2]; 0.1 mg·kg^−1 p.o., over 24 hr): above 88.7%; ED50 [95% CI] Liver [2]: 2.0 [1.8, 2.2] μg·kg^−1; IC50 ([4]; read-out: IC50 [95% CI], incubation 1 hr): 4.3 nM; IC50 ([4]; read-out: IC50 [95% CI], incubation 3 hr): 3.4 nM; AEA ([5]; 0.003 mg·kg^−1 p.o.): 88.5 ± 7.5 % of control; OEA ([5]; 0.003 mg·kg^−1 p.o.): 97.1 ± 8.0 % of control; PEA ([5]; 0.003 mg·kg^−1 p.o.): 100.6 ± 16.4 % of control
